{"source": "ChEMBL document CHEMBL1649583", "about": "(Antimicrob Agents Chemother, 2009)", "key": {"[1]": {"experiment": "Tmax in human adults with pulmonary tuberculosis at 600 mg administered twice daily for 7 days", "type": "ADME, organism-based", "conditions": "in vivo", "summary_of_the_method": "(§1)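 Plasma was drawn at steady state, predose and at 1, 2, 4, 8, 12, 18 and 24 h, and stored at -80°C. Assay was validated HPLC with 0.5–30 μg/ml standards. A one-compartment population model (NPAG) gave median individual Bayesian estimates; other parameters came from standard equations.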"}, "[2]": {"experiment": "Apparent oral clearance in human adults with pulmonary tuberculosis at 600 mg administered twice daily for 7 days", "type": "ADME, organism-based", "conditions": "in vivo", "summary_of_the_method": "as §1"}, "[3]": {"experiment": "Cmax in human adults with pulmonary tuberculosis at 600 mg administered twice daily for 7 days", "type": "ADME, organism-based", "set-up": "dose 600 mg", "conditions": "in vivo", "summary_of_the_method": "as §1"}, "[4]": {"experiment": "Elimination half life in human adults with pulmonary tuberculosis at 600 mg administered daily for 7 days", "type": "ADME, organism-based", "conditions": "in vivo, read-out: beta t1/2 (converted)", "summary_of_the_method": "as §1"}, "[5]": {"experiment": "fT>MIC in human adults with pulmonary tuberculosis at 600 mg administered once daily for 5 days", "type": "functional", "summary_of_the_method": "(§2)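 Steady-state plasma profiles after the fifth 600 mg dose, given once or twice daily, were fitted with a one-compartment population model. Concentrations were corrected to free drug assuming 31% protein binding. MIC came from each patient's pretreatment sputum isolate, tested by Bactec 460 and on Middlebrook 7H-10 agar. The result is the percent of the dosing interval with free drug above MIC.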"}, "[6]": {"system": "Mycobacterium tuberculosis", "experiment": "Antimicrobial activity against Mycobacterium tuberculosis in human adults with pulmonary tuberculosis at 600 mg administered twice for 7 days", "type": "functional", "conditions": "168 h"}, "[7]": {"experiment": "Elimination half life in human adults with pulmonary tuberculosis at 600 mg administered twice daily for 7 days", "type": "ADME, organism-based", "conditions": "in vivo, read-out: beta t1/2 (converted)", "summary_of_the_method": "as §1"}, "[8]": {"experiment": "Apparent oral clearance in human adults with pulmonary tuberculosis at 600 mg administered daily for 7 days", "type": "ADME, organism-based", "conditions": "in vivo", "summary_of_the_method": "as §1"}, "[9]": {"experiment": "fT>MIC in human adults with pulmonary tuberculosis at 600 mg administered twice daily for 5 days", "type": "functional", "summary_of_the_method": "as §2"}, "[10]": {"system": "Homo sapiens", "experiment": "Absorption rate constant in human adults with pulmonary tuberculosis at 600 mg administered twice daily for 7 days", "type": "ADME, organism-based", "conditions": "in vivo, 168 h", "summary_of_the_method": "(§3)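 Adults with pulmonary TB (once daily n=10, twice daily n=9) fasted overnight before the fifth morning dose. Plasma was drawn at steady state predose and 1, 2, 4, 8, 12, 18 and 24 h after dosing, stored at -80°C, and assayed by validated HPLC (standards 0.5–30 μg/ml). ka comes from a one-compartment NPAG population model fitted per regimen, reported as the median of individual Bayesian estimates.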"}, "[11]": {"experiment": "Cmax in human adults with pulmonary tuberculosis at 600 mg administered daily for 7 days", "type": "ADME, organism-based", "set-up": "dose 600 mg", "conditions": "in vivo", "summary_of_the_method": "as §1"}, "[12]": {"experiment": "Elimination rate constant in human adults with pulmonary tuberculosis at 600 mg administered twice daily for 7 days", "type": "ADME, organism-based", "conditions": "in vivo", "summary_of_the_method": "as §1"}, "[13]": {"experiment": "Cmax in human adults with pulmonary tuberculosis at 600 mg administered once daily for 5 days", "type": "ADME, organism-based", "set-up": "dose 600 mg", "conditions": "in vivo", "summary_of_the_method": "as §1"}, "[14]": {"experiment": "Cmax in human adults with pulmonary tuberculosis at 600 mg administered twice daily for 5 days", "type": "ADME, organism-based", "set-up": "dose 600 mg", "conditions": "in vivo", "summary_of_the_method": "as §1"}, "[15]": {"experiment": "Tmax in human adults with pulmonary tuberculosis at 600 mg administered daily for 7 days", "type": "ADME, organism-based", "conditions": "in vivo", "summary_of_the_method": "as §1"}, "[16]": {"system": "Homo sapiens", "experiment": "Absorption rate constant in human adults with pulmonary tuberculosis at 600 mg administered daily for 7 days", "type": "ADME, organism-based", "conditions": "in vivo, 168 h", "summary_of_the_method": "as §3"}, "[17]": {"experiment": "Elimination rate constant in human adults with pulmonary tuberculosis at 600 mg administered daily for 7 days", "type": "ADME, organism-based", "conditions": "in vivo", "summary_of_the_method": "as §1"}, "[18]": {"system": "Mycobacterium tuberculosis", "experiment": "Antimicrobial activity against Mycobacterium tuberculosis in human adults with pulmonary tuberculosis at 600 mg administered daily for 7 days", "type": "functional", "conditions": "168 h"}}}
{"smiles": "CC(=O)NC[C@H]1CN(c2ccc(N3CCOCC3)c(F)c2)C(=O)O1", "note": "[LINEZOLID]", "values": [{"measurement": "Tmax", "setting": "[1]", "value": 1, "unit": "h"}, {"measurement": "CL/F", "setting": "[2]", "value": 80, "unit": "mL/min"}, {"measurement": "Cmax", "setting": "[3]", "value": 19400, "unit": "ng/mL"}, {"measurement": "half-life", "setting": "[4]", "value": 2.9, "unit": "h"}, {"measurement": "fT>MIC", "setting": "[5]", "value": 62.8, "unit": "%"}, {"measurement": "MIC", "setting": "[6]", "value": 0.5, "unit": "µg/mL"}, {"measurement": "half-life", "setting": "[7]", "value": 4.6, "unit": "h"}, {"measurement": "CL/F", "setting": "[8]", "value": 118, "unit": "mL/min"}, {"measurement": "fT>MIC", "setting": "[9]", "value": 100, "unit": "%"}, {"measurement": "ka", "setting": "[10]", "value": 2.7, "unit": "h⁻¹"}, {"measurement": "Cmax", "setting": "[11]", "value": 14900, "unit": "ng/mL"}, {"measurement": "k el at 168 h", "setting": "[12]", "value": "5.56e-05", "unit": "s⁻¹"}, {"measurement": "Cmax", "setting": "[13]", "value": 10300, "unit": "ng/mL"}, {"measurement": "Cmax", "setting": "[14]", "value": 13400, "unit": "ng/mL"}, {"measurement": "Tmax", "setting": "[15]", "value": 1.5, "unit": "h"}, {"measurement": "ka", "setting": "[16]", "value": 1.5, "unit": "h⁻¹"}, {"measurement": "k el at 168 h", "setting": "[17]", "value": "5.56e-05", "unit": "s⁻¹"}, {"measurement": "MIC", "setting": "[18]", "value": 1, "unit": "µg/mL"}]}
